ChEMBL document CHEMBL4196130, “3-(2-Carboxyethyl)indole-2-carboxylic Acid Derivatives: Structural Requirements and Properties of Potent Agonists of the Orphan G Protein-Coupled Receptor GPR17” (J Med Chem, 2018)
Activity calls are given as the source filed them. The rule behind the calls is not given here.

Legend:
[1] = molecular target: Uracil nucleotide/cysteinyl leukotriene receptor (Rattus norvegicus, UniProt Q09QM4); assay: Agonist activity at rat GPR17 expressed in HEK293 cells assessed as induction of intracellular calcium mobilization by calcium 5-dye based assay; type: functional, cell-based
In short: (§1)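 HEK293 cells expressing rat or mouse GPR17 were seeded at 60,000 cells/well on poly-D-lysine plates and loaded 40 min with Calcium 5 indicator dye. Calcium signals were read on a plate reader. EC50 was obtained by nonlinear regression of concentration-response data. Means ± SEM from 3 independent experiments.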

[2] = molecular target: Uracil nucleotide/cysteinyl leukotriene receptor (Mus musculus, UniProt Q6NS65); assay: Agonist activity at mouse GPR17 expressed in HEK293 cells assessed as induction of intracellular calcium mobilization by calcium 5-dye based assay; type: functional, cell-based; in short: as §1
[3] = molecular target: P2Y purinoceptor 1 (Homo sapiens) (UniProt P47900); assay: Agonist activity at human P2Y1 receptor transfected in human 1321N1 cells assessed as induction of calcium mobilization after 30 mins in presence of ADP by fluo-4 dye based assay; type: functional, cell-based
In short: (§2)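 Calcium mobilization was measured in 1321N1 astrocytoma cells stably transfected with human P2Y1, P2Y2, P2Y4 or P2Y6 receptors, read on a Flexstation III microplate reader.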

P2Y purinoceptor 2 = P2Y purinoceptor 2 (Homo sapiens, UniProt P41231); assay: Agonist activity at human P2Y2 receptor transfected in human 1321N1 cells assessed as induction of calcium mobilization after 30 mins in presence of UTP by fluo-4 dye based assay; type: functional, cell-based; in short: as §2
[4] = molecular target: P2Y purinoceptor 4 (Homo sapiens) (UniProt P51582); assay: Agonist activity at human P2Y4 receptor transfected in human 1321N1 cells assessed as induction of calcium mobilization after 30 mins in presence of UTP by fluo-4 dye based assay; type: functional, cell-based; in short: as §2
[5] = molecular target: P2Y purinoceptor 6 (Homo sapiens) (UniProt Q15077); assay: Agonist activity at human P2Y6 receptor transfected in human 1321N1 cells assessed as induction of calcium mobilization after 30 mins in presence of UDP by fluo-4 dye based assay; type: functional, cell-based; in short: as §2
[6] = molecular target: P2Y purinoceptor 12 (Homo sapiens) (UniProt Q9H244); assay: Agonist activity at human P2Y12 receptor transfected in CHO cells assessed as induction of beta-arrestin translocation; type: functional, cell-based
In short: (§3)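 β-Arrestin translocation assays were run in CHO cells stably transfected with human P2Y12 or P2Y14 receptors.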

[7] = molecular target: T1, P2Y purinoceptor 14 (Homo sapiens) (UniProt Q15391); assay: Agonist activity at human P2Y14 receptor transfected in CHO cells assessed as induction of beta-arrestin translocation; type: functional, cell-based; in short: as §3
T1 sequence (whole entry): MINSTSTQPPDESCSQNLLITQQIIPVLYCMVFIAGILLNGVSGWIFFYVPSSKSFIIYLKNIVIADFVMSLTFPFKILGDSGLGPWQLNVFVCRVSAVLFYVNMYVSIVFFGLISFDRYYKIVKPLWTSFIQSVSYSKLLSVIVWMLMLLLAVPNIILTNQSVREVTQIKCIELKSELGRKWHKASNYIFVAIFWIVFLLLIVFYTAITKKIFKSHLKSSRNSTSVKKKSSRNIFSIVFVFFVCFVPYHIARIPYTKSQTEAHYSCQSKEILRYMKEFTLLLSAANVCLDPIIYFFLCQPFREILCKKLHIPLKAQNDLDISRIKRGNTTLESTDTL

[8] = Selectivity ratio of EC50 for rat GPR17 expressed in HEK293 cells to EC50 for human GPR17 expressed in human 1321N1 cells; type: cell-based
[9] = Selectivity ratio of EC50 for mouse GPR17 expressed in HEK293 cells to EC50 for human GPR17 expressed in human 1321N1 cells; type: cell-based
[10] = molecular target: T2, Uracil nucleotide/cysteinyl leukotriene receptor (Homo sapiens, UniProt Q13304); assay: Displacement of [3H]PSB-12150 from human GPR17 expressed in CHO cell membranes after 60 mins by liquid scintillation counting
In short: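 Membranes from CHO cells stably expressing human GPR17 were incubated 60 min at 25°C with 25 nM [3H]PSB-12150 (17 Ci/mmol), 10 mM MgCl2 and increasing test compound concentrations. Bound radioligand was separated by GF/B filtration and counted by liquid scintillation. Nonspecific binding was defined with 100 µM unlabeled PSB-12150. Ki came from the Cheng-Prusoff equation with KD 1190 nM. Three independent experiments in duplicate.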

[11] = molecular target: T2, Uracil nucleotide/cysteinyl leukotriene receptor; assay: Agonist activity at human GPR17 expressed in human 1321N1 cells assessed as induction of calcium mobilization after 1 hr by Oregon Green BAPTA-1/AM dye-based fluorescence assay; type: functional, cell-based
In short: (§4)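 Stably transfected 1321N1 astrocytoma cells were trypsin/EDTA-harvested, held 45 min at 37°C, then loaded 1 h at 25°C in KRH buffer pH 7.4 with 3 µM Oregon Green BAPTA-1/AM and 1% Pluronic F127, washed, and plated at ~16,000 cells/well. Fluorescence was read at 520 nm for 30 s after compound injection. Efficacy was expressed relative to the maximum given by 10 µM MDL 29,951. EC50 came from concentration-response curves, run for compounds exceeding 50% stimulation at 10 µM. At least three independent experiments, each in duplicate.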

[12] = molecular target: T2, Uracil nucleotide/cysteinyl leukotriene receptor; assay: Antagonist activity at human GPR17 expressed in human 1321N1 cells assessed as inhibition of MDL 29,951-induced calcium mobilization after 1 hr by Oregon Green BAPTA-1/AM dye-based fluorescence assay; type: functional, cell-based
In short: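 Oregon Green BAPTA-1/AM calcium assay in hGPR17-1321N1 cells (1 h dye loading at 25°C in KRH buffer pH 7.4). Full inhibition curves were run for potent antagonists. Fluorescence was read at 520 nm.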

[13] = molecular target: T2, Uracil nucleotide/cysteinyl leukotriene receptor; assay: Agonist activity at human GPR17 expressed in human 1321N1 cells assessed as induction of calcium mobilization at >100 uM after 1 hr by Oregon Green BAPTA-1/AM dye-based fluorescence assay relative to control; type: functional, cell-based
[14] = molecular target: T2, Uracil nucleotide/cysteinyl leukotriene receptor; assay: Agonist activity at human GPR17 expressed in human 1321N1 cells assessed as induction of calcium mobilization at >30 uM after 1 hr by Oregon Green BAPTA-1/AM dye-based fluorescence assay relative to control; type: functional, cell-based
[15] = molecular target: T2, Uracil nucleotide/cysteinyl leukotriene receptor; assay: Agonist activity at human GPR17 expressed in human 1321N1 cells assessed as induction of calcium mobilization after 1 hr by Oregon Green BAPTA-1/AM dye-based fluorescence assay relative to MDL 29,951; type: functional, cell-based; in short: as §4
[16] = molecular target: T2, Uracil nucleotide/cysteinyl leukotriene receptor; assay: Antagonist activity at human GPR17 expressed in human 1321N1 cells assessed as inhibition of MDL 29,951-induced calcium mobilization at 30 uM after 1 hr by Oregon Green BAPTA-1/AM dye-based fluorescence assay relative to control
[17] = molecular target: T2, Uracil nucleotide/cysteinyl leukotriene receptor; assay: Agonist activity at human GPR17 expressed in human 1321N1 cells assessed as induction of calcium mobilization at >10 uM after 1 hr by Oregon Green BAPTA-1/AM dye-based fluorescence assay relative to control; type: functional, cell-based

Sequence of P2Y purinoceptor 2 (P41231 whole entry): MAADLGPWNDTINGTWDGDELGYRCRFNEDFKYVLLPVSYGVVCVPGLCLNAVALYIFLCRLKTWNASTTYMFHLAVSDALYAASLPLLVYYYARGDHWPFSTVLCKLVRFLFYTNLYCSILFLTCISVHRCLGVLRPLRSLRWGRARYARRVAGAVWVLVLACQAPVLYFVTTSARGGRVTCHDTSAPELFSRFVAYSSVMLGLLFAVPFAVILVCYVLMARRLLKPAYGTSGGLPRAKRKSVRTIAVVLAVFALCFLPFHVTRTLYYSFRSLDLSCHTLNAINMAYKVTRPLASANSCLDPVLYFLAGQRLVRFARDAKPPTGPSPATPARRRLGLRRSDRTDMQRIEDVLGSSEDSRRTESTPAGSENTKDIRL
T2 sequence (Q13304 whole entry): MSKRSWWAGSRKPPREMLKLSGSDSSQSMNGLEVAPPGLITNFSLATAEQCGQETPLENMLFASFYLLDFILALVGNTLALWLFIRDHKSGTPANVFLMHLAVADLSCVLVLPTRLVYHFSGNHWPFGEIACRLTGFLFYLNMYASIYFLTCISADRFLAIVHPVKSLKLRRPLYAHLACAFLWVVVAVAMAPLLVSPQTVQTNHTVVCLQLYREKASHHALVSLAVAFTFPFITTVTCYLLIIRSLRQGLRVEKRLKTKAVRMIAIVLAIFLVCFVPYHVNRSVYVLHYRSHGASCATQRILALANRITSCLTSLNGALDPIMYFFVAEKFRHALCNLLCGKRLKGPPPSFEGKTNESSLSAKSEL
Sequence of P2Y purinoceptor 4 (Homo sapiens) (P51582 whole entry): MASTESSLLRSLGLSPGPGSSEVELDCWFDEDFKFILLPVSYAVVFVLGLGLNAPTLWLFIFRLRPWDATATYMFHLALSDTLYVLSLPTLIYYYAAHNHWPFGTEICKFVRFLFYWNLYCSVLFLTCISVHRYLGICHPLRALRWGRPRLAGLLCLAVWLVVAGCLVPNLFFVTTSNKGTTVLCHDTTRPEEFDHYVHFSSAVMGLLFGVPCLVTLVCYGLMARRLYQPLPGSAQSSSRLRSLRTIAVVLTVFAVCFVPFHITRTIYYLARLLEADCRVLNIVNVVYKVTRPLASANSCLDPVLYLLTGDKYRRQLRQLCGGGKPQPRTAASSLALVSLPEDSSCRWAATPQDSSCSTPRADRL
Sequence of P2Y purinoceptor 6 (Homo sapiens) (Q15077 whole entry): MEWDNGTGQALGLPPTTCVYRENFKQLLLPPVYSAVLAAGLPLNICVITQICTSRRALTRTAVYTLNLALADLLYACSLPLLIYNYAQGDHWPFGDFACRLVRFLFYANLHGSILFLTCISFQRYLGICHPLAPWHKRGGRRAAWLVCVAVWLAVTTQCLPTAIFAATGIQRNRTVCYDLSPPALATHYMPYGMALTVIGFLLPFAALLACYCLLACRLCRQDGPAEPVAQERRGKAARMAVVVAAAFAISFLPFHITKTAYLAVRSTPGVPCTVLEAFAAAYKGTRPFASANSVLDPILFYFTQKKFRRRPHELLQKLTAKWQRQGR
Sequence of P2Y purinoceptor 1 (Homo sapiens) (P47900 whole entry): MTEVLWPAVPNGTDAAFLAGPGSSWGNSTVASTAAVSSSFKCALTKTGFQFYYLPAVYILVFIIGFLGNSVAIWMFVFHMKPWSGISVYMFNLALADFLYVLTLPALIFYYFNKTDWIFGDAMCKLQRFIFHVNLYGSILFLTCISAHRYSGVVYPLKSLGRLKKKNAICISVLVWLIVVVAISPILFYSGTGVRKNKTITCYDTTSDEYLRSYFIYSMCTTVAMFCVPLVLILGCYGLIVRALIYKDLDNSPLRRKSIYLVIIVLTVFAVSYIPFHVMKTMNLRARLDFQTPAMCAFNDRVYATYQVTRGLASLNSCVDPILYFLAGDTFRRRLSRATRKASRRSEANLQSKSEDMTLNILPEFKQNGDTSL
Sequence of P2Y purinoceptor 12 (Homo sapiens) (Q9H244 whole entry): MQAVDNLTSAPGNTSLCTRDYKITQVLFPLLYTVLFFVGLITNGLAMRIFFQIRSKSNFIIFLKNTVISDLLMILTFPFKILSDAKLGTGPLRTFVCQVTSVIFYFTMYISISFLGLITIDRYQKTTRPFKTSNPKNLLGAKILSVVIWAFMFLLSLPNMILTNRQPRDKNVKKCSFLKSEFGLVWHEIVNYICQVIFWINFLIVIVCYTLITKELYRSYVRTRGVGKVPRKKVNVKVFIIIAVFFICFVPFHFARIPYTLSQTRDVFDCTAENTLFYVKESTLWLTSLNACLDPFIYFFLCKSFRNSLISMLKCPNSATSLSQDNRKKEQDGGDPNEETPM
Sequence of Uracil nucleotide/cysteinyl leukotriene receptor (Rattus norvegicus, UniProt Q09QM4) (Q09QM4 whole entry): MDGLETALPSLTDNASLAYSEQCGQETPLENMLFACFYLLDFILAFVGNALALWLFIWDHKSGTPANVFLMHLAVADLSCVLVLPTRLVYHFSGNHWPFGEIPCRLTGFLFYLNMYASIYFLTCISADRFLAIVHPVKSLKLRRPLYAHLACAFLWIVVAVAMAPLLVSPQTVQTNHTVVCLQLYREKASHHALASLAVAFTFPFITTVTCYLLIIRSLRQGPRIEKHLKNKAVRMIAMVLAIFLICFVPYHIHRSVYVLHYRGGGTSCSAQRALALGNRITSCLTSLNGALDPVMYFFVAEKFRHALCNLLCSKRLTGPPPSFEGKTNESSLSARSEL
Sequence of Uracil nucleotide/cysteinyl leukotriene receptor (Mus musculus, UniProt Q6NS65) (Q6NS65 whole entry): as the sequence (Q09QM4 whole entry) above, with D2N, T6A, A15S, S270A counted along it

SMILES	EC50 [11] [µM]	Activity [14] [%]	Emax [15] [%]	other results
O=C(O)CCc1c(C(=O)O)[nH]c2cc(Cl)cc(Cl)c12				EC50 [1]: 705 nM; EC50 [2]: 1110 nM; Activity [3]: inactive; Activity (P2Y purinoceptor 2): inactive; Activity [4]: inactive; Activity [5]: inactive; Activity [6]: inactive; Activity [7]: inactive; Ratio EC50 [8]: 2 to 6; Ratio EC50 [9]: 2 to 6; Ki [10]: 2450 nM
O=C(O)CCc1c(C(=O)O)[nH]c2cc(-c3ccc(F)cc3)ccc12	4.02		48	
N[C@@H](Cc1c[nH]c2ccccc12)C(=O)O [TRYPTOPHAN]		0		IC50 [12]: > 30 µM; inhibition [16]: 1%
CN(C)CCc1c[nH]c2ccc(Cn3cncn3)cc12 [RIZATRIPTAN]		0		IC50 [12]: > 30 µM; inhibition [16]: 27%
O=C(O)CCc1c(C(=O)O)[nH]c2cc(Cc3ccccc3)ccc12	4.98		80	
O=C(O)CCc1c(C(=O)O)[nH]c2cccc(-c3ccccc3)c12	> 100			Activity [13]: 3%
COc1cccc2[nH]c(C(=O)O)c(CCC(=O)O)c12	> 100			Activity [13]: 4%
O=C(O)CCc1c(C(=O)O)[nH]c2cc(F)cc(F)c12			72	
CCCCCCCCOc1cc(Cl)cc2[nH]c(C(=O)O)c(CCC(=O)O)c12	> 10			Activity [17]: 25%
CCCCCCCCOc1cc(Cl)c2c(CCC(=O)O)c(C(=O)O)[nH]c2c1	0.117		77	
Cn1c(C(=O)O)c(CCC(=O)O)c2c(Cl)cc(Cl)cc21	> 30	16		
O=C(O)CCc1c(C(=O)O)[nH]c2cc(Cl)cc(-c3ccc(F)cc3)c12	3.68		101	
O=C(O)/C=C/c1c(C(=O)O)[nH]c2cc(Cl)cc(Cl)c12	> 30	22		
O=C(O)CCc1c(C(=O)O)[nH]c2cc(-c3ccccc3)ccc12			83	
O=C(O)CCc1c(C(=O)O)[nH]c2cc(-c3ccccc3)cc(-c3ccccc3)c12	4.09		84	
O=C(O)CCc1c[nH]c2cc(Cl)cc(Cl)c12	1.68		41	
O=C(O)CCc1c(C(=O)O)[nH]c2cc(-c3ccc(F)cc3)cc(Cl)c12	0.423		92	
O=C(O)CCc1c(C(=O)O)[nH]c2cc(F)cc(I)c12	1.47		92	
O=C(O)CCc1c(C(=O)O)[nH]c2cc(F)cc(Br)c12	0.624		100	
O=C(O)CCc1c(C(=O)O)[nH]c2cc(I)cc(F)c12	0.0321		122	Activity [3]: inactive; Activity (P2Y purinoceptor 2): inactive; Activity [4]: inactive; Activity [5]: inactive; Activity [6]: inactive; Activity [7]: inactive
COc1ccc2c(c1)c(CC(=O)O)c(C)n2C(=O)c1ccc(Cl)cc1 [INDOMETHACIN]		0		IC50 [12]: 28.8 µM
O=C(O)CCc1c(C(=O)O)n(CCC(=O)O)c2cc(Cl)cc(Cl)c12	5.44			
CCCCCOc1cc(Cl)cc2[nH]c(C(=O)O)c(CCC(=O)O)c12	≥ 10			
CCCCCOc1cc(Cl)c2c(CCC(=O)O)c(C(=O)O)[nH]c2c1	0.103		98	
O=C(O)CCc1c(C(=O)O)[nH]c2cc(Br)cc(F)c12	0.0279		102	Activity [3]: inactive; Activity (P2Y purinoceptor 2): inactive; Activity [4]: inactive; Activity [5]: inactive; Activity [6]: inactive; Activity [7]: inactive
O=C(O)CCc1c(C(=O)O)[nH]c2cc(Oc3ccccc3)ccc12	0.27		100	
O=C(O)Cc1c[nH]c2ccc(O)cc12		1		IC50 [12]: > 30 µM; inhibition [16]: 7%

The next lines start with results.

EC50 [11] [µM]	Activity [14] [%]	Emax [15] [%]	SMILES	other results
> 100			COc1ccc2c(CCC(=O)O)c(C(=O)O)[nH]c2c1	IC50 [12]: 8.4 µM; Activity [13]: 35%
> 30	9		O=C(O)CCc1c(C(=O)O)[nH]c2ccc(F)cc12	
4.83		98	O=C(O)CCc1c(C(=O)O)[nH]c2c(F)c(Br)ccc12	
> 30	1		O=C(O)CCCc1c(C(=O)O)[nH]c2cc(Cl)cc(Cl)c12	
> 100			O=C(O)CCc1c(C(=O)O)[nH]c2c(F)c(-c3cccs3)ccc12	Activity [13]: 21%
> 30	11		O=C(O)CCc1c(C(=O)O)[nH]c2cc(Cl)c(Cl)cc12	
9.55		87	O=C(O)CCc1c(C(=O)O)[nH]c2cc(-c3cccs3)ccc12	
3.01		65	O=C(O)CCc1c(C(=O)O)[nH]c2c(F)c(-c3ccccc3)ccc12	
> 30	8		O=C(O)CCc1c(C(=O)O)[nH]c2ccccc12	
> 30	16		O=C(O)CCc1c(C(=O)O)[nH]c2c(Cl)cc(Cl)c(Cl)c12	
7.9		87	O=C(O)CCc1c(C(=O)O)[nH]c2c(F)c(Cl)ccc12	
15.1		76	Cc1cc(C)c2c(CCC(=O)O)c(C(=O)O)[nH]c2c1	
14.4		57	O=C(O)CCc1c(C(=O)O)[nH]c2c(F)c(-c3ccco3)ccc12	
> 30	0		O=C(O)CCc1c(C(=O)O)[nH]c2c1ccc1ccccc12	
> 100			O=C(O)CCc1c(C(=O)O)[nH]c2c(Cl)c(Cl)ccc12	Activity [13]: 5%
4.13		74	O=C(O)CCc1c(C(=O)O)[nH]c2cc(-c3ccco3)ccc12	
> 100			O=C(O)CCc1c(C(=O)O)[nH]c2c(F)c(-c3ccc(F)cc3)ccc12	
≥ 10			O=C(O)CCc1c(C(=O)O)[nH]c2cc(F)ccc12	
> 30	5		COc1ccc2[nH]c(C(=O)O)c(CCC(=O)O)c2c1	
> 30	6		CC(C)c1ccc2[nH]c(C(=O)O)c(CCC(=O)O)c2c1	
		84	O=C(O)CCc1c(C(=O)O)[nH]c2cc(Cl)ccc12	
> 30	1		O=C(O)CCc1c(C(=O)O)[nH]c2c(Cl)ccc(Cl)c12	
